Test results: ChEMBL document CHEMBL1140733, “Comprehensive study of sansalvamide A derivatives and their structure-activity relationships against drug-resistant colon cancer cell lines” (J Med Chem, 2008)
Peptide text beside a SMILES is read from it.

Key:
HCT-116 [1] = test: Cytotoxicity against multidrug-resistant human HCT116 cells by thymidine incorporation assay; assay type: functional, cell-based
Procedure, shortened: (§1)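 Cells (3000/well) were plated in IMDM (HCT-116), RPMI 1640 (HCT-15) or MEM (WS-1), each with L-glutamine, 10% FBS and 0.1% penicillin-streptomycin. Compounds in DMSO (1% in all wells) were added after about 6 h and left for 72 h, with 3H-thymidine pulsed for the last 16 h. Uptake was scintillation-counted against DMSO controls. IC50 came from four-concentration curves, three experiments in quadruplicate.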

HCT-15 [2] = test: Cytotoxicity against multidrug-resistant human HCT15 cells by thymidine incorporation assay; assay type: functional, cell-based; procedure, shortened: as §1
HCT-116 [3] = test: Cytotoxicity against multidrug-resistant human HCT116 cells at 1 uM by thymidine incorporation assay; assay type: functional
Procedure, shortened: (§2)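 HCT-116 cells were grown in IMDM and HCT-15 in RPMI 1640, each with L-glutamine, 10% FBS and penicillin-streptomycin, at 3000 cells/well. Compound was applied at 1 µM in 1% DMSO for 72 h total, with 3H-thymidine added for the final 16 h. Percent growth inhibition versus DMSO controls was scintillation-counted, averaging three wells in each of three assays.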

HCT-15 [4] = test: Cytotoxicity against multidrug-resistant human HCT15 cells at 1 uM by thymidine incorporation assay; assay type: functional; procedure, shortened: as §2
[5] = Cytotoxicity against human WS1 cells by thymidine incorporation assay; assay type: cell-based; procedure, shortened: as §1
HCT-116 [6] = test: Selectivity for multidrug-resistant human HCT116 cells over human WS1 cells; assay type: functional
HCT-15 [7] = test: Selectivity for multidrug-resistant human HCT15 cells over human WS1 cells; assay type: functional

| SMILES | IC50 (HCT-116 [1]) | IC50 (HCT-15 [2]) | inhibition at 1 µM (HCT-116 [3]) | inhibition at 1 µM (HCT-15 [4]) | IC50 [5] | Ratio IC50 (HCT-116 [6]) | Ratio IC50 (HCT-15 [7]) |
| --- | --- | --- | --- | --- | --- | --- | --- |
| CC(C)C[C@@H]1NC(=O)[C@H](Cc2ccccc2)NC(=O)[C@@H](Cc2ccccc2)N(C)C(=O)[C@H](C(C)C)NC(=O)[C@H](CC(C)C)NC1=O | 0.8 µM | 0.7 µM | 59% | 57% | 200 µM | >250 | >250 |
| CC(C)C[C@@H]1NC(=O)[C@H](Cc2ccccc2)NC(=O)[C@H](CC(C)C)NC(=O)[C@@H](C(C)C)N(C)C(=O)[C@H](CC2CCCCC2)NC1=O (HELM PEPTIDE1{[Cha].[CC(C)[C@H](C(=O)[*:2])N(C)[*:1]].L.F.L}$PEPTIDE1,PEPTIDE1,1:R1-5:R2$$$V2.0) | 2.1 µM | 0.8 µM | 48% | 60% | 4 µM | – | – |
| CC(C)C[C@@H]1NC(=O)[C@H](C(C)C)NC(=O)[C@H](CC(C)C)N(C)C(=O)[C@@H](CC(C)C)NC(=O)[C@@H](Cc2ccccc2)NC1=O (HELM PEPTIDE1{[dL].[meL].V.L.[dF]}$PEPTIDE1,PEPTIDE1,1:R1-5:R2$$$V2.0) | 0.7 µM | 2.2 µM | 64% | 42% | 136 µM | – | – |
